LMPTP block = blocks human LMPTP phosphatase | recombinant LMPTP-A, OMFP fluorogenic substrate, fluorescence intensity | actives 0.22% (n = 360,000) | P24666 | inhibition, % at 20 µM;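 active means compounds that cut the enzyme signal by at least half of the control window in the single-dose screen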
Target sequence (P24666 whole entry, looked up): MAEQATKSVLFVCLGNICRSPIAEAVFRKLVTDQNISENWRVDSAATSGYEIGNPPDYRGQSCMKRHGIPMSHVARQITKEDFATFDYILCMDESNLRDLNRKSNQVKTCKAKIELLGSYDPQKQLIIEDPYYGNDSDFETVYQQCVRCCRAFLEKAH
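Test system – LMPTP-A phosphatase enzyme · Quantity – 0.625 nM LMPTP-A final · Reagent – OMFP substrate, 400 µM final · Dosing – one test concentration per compound, 20 µM, with 3% DMSO overall · Timing – 50 min enzyme reaction at room temperature, protected from light · Detection – fluorescence intensity · Controls – substrate-only low control, DMSO enzyme-plus-substrate high control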
Scp-1 inhibitor = blocks human Scp-1 phosphatase activity; inhibition, % at 20 µM; AID 493091; Recombinant Scp1, phosphopeptide, malachite green phosphate absorbance; actives 0.88% (n = 340,000); Q9GZU7;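 active means inhibition above about 50% at 20 µM, limit read from the data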
Target sequence (Q9GZU7 76-261 limits assumed): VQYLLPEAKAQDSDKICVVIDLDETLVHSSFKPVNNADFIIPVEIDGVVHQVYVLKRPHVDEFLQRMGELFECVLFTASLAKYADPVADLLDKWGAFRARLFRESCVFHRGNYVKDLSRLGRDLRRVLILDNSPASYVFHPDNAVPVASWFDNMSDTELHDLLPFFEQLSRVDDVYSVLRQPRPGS
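Incubation: 45 min enzyme reaction at room temperature / System: truncated SCP-1 phosphatase (76-261aa) / Reagent: Phospho 17-mer peptide substrate / Buffer or medium: Acidic Tris acetate buffer with magnesium and detergent / Signal: absorbance at 630 nm / Doses: one concentration, 20 µM, with 1.0% DMSO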
SUMO1-SIM PPI = modulators of human SUMO1-mediated protein-protein interactions; SUMO1 binding to a labelled peptide, TR-FRET, 1 h; actives 0.33% (n = 360,000); inhibition, % at 20 µM; P63165; in the data active means inhibition above about 37%
Target sequence (P63165 whole entry, looked up): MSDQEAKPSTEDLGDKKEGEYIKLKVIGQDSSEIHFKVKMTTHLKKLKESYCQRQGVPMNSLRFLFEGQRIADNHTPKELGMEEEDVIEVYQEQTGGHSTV
STEP block = blocks human striatal-enriched tyrosine phosphatase | actives 0.25% (n = 360,000) | inhibition, % at 20 µM | P54829 | recombinant STEP, OMFP fluorogenic substrate, fluorescence;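 active means inhibition at 20 µM, scaled per plate between control wells, above about 37%, limit read from the data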
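Material: STEP (striatal-enriched tyrosine phosphatase) enzyme, cell-free | Medium: 50 mM Bis-Tris pH 6.0 with 2.5 mM DTT and 0.005% Tween 20 | Read-out: Percent inhibition scaled to no-enzyme and uninhibited-enzyme controls, plate-pattern corrected | Signal: Fluorescence read at 480 nm ex / 540 nm em | Times: 20 min reaction, room temperature, in the dark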
NadD inh = NadD (S. aureus) enzyme inhibition | purified NadD enzyme, colorimetric absorbance read-out | inhibition, % at 20 µM | actives 0.78% (n = 360,000); in the data active means inhibition above about 26%
DNMT1 block = DNMT1 (human) enzyme inhibition; P26358; DNMT1 molecular beacon, Hinp1I cleavage, fluorescence; inhibition (reported as % activation of signal), % at 10 µM; actives 0.83% (n = 360,000); in the data active means inhibition above about 50%
Numbers stand for hits; n = inactive; x = not tested or not shown; + = active, no number; ! = not active in a repeat. In the library only some 2.4% were active in any assay of this set; here they are far more common.

SMILES | LMPTP block | Scp-1 inhibitor | SUMO1-SIM PPI | STEP block | NadD inh | DNMT1 block
CN1CCN(C2=CC3=CC(=C(C#N)C#N)CCC3CC2)CC1 (centres undefined) | n | n | n | n | n | +
CCN(CC)c1ccc2cc(-c3nc4ccccc4[nH]3)c(=O)oc2c1 | n | n | n | n | n | +
O=C(C1CCN(S(=O)(=O)c2ccc(Cl)cc2)CC1)N1CCC1 | n | n | n | n | n | n
COc1ccc(C)cc1NC(=O)c1ccc2c(c1)C(=O)N(Cc1ccncc1)C2=O | n | n | n | n | n | n
COc1ccc(O)c(C(=O)c2cnn(-c3ccccc3)c2)c1 | n | n | n | n | n | n
Cn1nc(C(=O)NCCCN2CCCCC2)c2c1-c1ccccc1S(=O)(=O)C2 | n | n | n | n | n | n
Cc1cc(C)c2c(N)c(C(=O)Nc3ccc([N+](=O)[O-])cc3)sc2n1 | n | n | 44 | n | n | n
CCN(CCCNc1cc2c(c(N)c1S(=O)(=O)O)C(=O)c1ccccc1C2=O)c1ccccc1 | n | x | n | n | 52 | n
COc1ccc(-n2c(C)cc(C(=O)COC(=O)c3cc(NC(=O)c4cccs4)c(OC)c(OC)c3)c2C)cc1 | n | n | n | n | n | n
COC(=O)c1cccc(N2CCCC2=O)c1 | n | n | n | n | n | n
COc1ccc(CC(=O)NCC2CCCN(Cc3ccc(F)cc3F)C2)cc1 (centres undefined) | n | n | n | n | n | n
Cn1c(=NC(=O)C2CCN(S(=O)(=O)c3cccs3)CC2)sc2ccccc21 | n | n | 43.3! | n | n | n
CCN(CC)c1ccc(NC(=O)CSc2ccsc2[N+](=O)[O-])c(C)c1 | n | n | n | n | n | 53
Cc1nnc(C)c2c(C)n(-c3ccc4ncccc4c3)c(C)c12 | 54 | n | n | n | n | n
CCC(CO)Oc1cc(NC(=O)c2cccc(OC)c2)c2ncn(C(C)C)c2c1 (centres undefined) | n | n | 61 | n | n | n
CC(=O)N(/N=C1\Sc2ccccc2C1=O)c1cccc(C)c1 | n | n | n | n | n | 51
Cc1n[nH]c(=S)n(NC(=O)/C=C/C(=O)Nn2c(=S)[nH]nc(C)c2=O)c1=O | n | n | 67.0 | n | n | n
C=CCN1C(=O)C(O)(CC(=O)c2ccc(-n3cccc3)cc2)c2ccccc21 (centres undefined) | n | n | n | n | 27 | n
C=CCOC(=O)c1[nH]c2c(c1C)C(=O)CC(c1ccco1)C2 (centres undefined) | x | 60 | x | x | x | x
CC(Sc1nnc(NCc2ccccc2)s1)C(=O)Nc1ccc2c(c1)C(=O)c1ccccc1C2=O (centres undefined) | n | n | n | n | 38 | n
CCOc1ccc2nc3cc(N=Nc4ccc(N)nc4N)ccc3c(N)c2c1 | 72 | n | 116 | 66 | 32 | n
CN(C)c1ccc(/C=C(\C#N)C(=O)Nc2nc3c(s2)CCN(Cc2ccccc2)C3)cc1 | n | n | n | n | 32.6 | n
CN(c1cccc(NC(=O)c2ccc(C(C)(C)C)cc2)c1)S(C)(=O)=O | n | n | 44 | n | n | n
Cc1ccc(C)n1-c1sccc1C(=O)O | n | 80 | 66 | 75 | n | 107
Cc1cc2nc3c(=O)[nH]c(=O)[nH]c3nc2c([N+](=O)[O-])c1N | n | 72.5 | 100.0 | n | n | 110.5
SMILES | LMPTP block | Scp-1 inhibitor | SUMO1-SIM PPI | STEP block | NadD inh | DNMT1 block
CCOc1cc(/C=N\NC(=O)Cc2ccccc2)ccc1OCC(=O)Nc1ccc(C)c(C)c1 | n | n | n | n | n | n
O=C1/C(=C/c2ccc(N3CCOCC3)o2)SC(=Nc2ccccc2)N1CCc1c[nH]c2ccccc12 | n | n | n | n | 40 | n
CSc1nc(N2CCOCC2)c2c(c1C#N)CC(C(C)C)OC2 (centres undefined) | n | n | n | n | n | n
CCCn1c(C)nc2c(c1=O)c1nc3ccccc3nc1n2CCC1=CCCCC1 | n | n | n | n | n | n
Cc1cccc(-c2nc(NCCCN(C)C)c3ccccc3n2)c1 | n | n | n | n | n | n
O=S(=O)(Nc1ncccn1)c1ccc(Cl)cc1 | n | n | n | n | n | n
CC(C)c1ccc(C(C(=O)NC2CCCC2)N(C(=O)CNC(=O)c2ccco2)c2cccnc2)cc1 (centres undefined) | n | n | n | n | n | n
CCn1c(=O)c(=O)[nH]c2cc(C(=O)NC3CCCc4ccccc43)ccc21 (centres undefined) | n | n | n | n | n | n
OC1CCN(Cc2nc(Cc3ccccc3Cl)no2)CC1 | n | n | 45 | n | n | n
COc1ccc(NC(=O)CN2C(=O)/C(=C3\SC(=S)N(CCC(=O)O)C3=O)c3ccccc32)cc1 | 86 | 97 | n | n | 51 | n
COc1ccc(-c2nnc(NC(=O)c3ccc(S(=O)(=O)N4CCCc5ccccc54)cc3)o2)cc1 | n | n | n | n | 86 | n
O=C(N/N=C\c1c(O)ccc2ccccc12)c1ccc(S(=O)(=O)N2CCCCC2)cc1 | n | n | n | n | 46 | n
O=C1NC(=O)/C(=C\c2ccc(O)cc2O)S1 | n | 53 | n | n | n | n
O=C(NNc1nc(-c2ccccc2)c2cc(Br)ccc2n1)c1ccc(S(=O)(=O)N2CCOCC2)cc1 | n | n | n | n | n | n
O=C1c2cc(Br)ccc2N(Cc2ccc(Br)cc2)S(=O)(=O)C1c1cc(Cl)c(Cl)cc1[N+](=O)[O-] (centres undefined) | n | n | n | n | 32 | n
Cc1cc(N2CCN(C/C=C/c3ccccc3)CC2)n2ncnc2n1 | n | n | n | n | n | n
COc1ccc(C(=O)Nc2nc3nccc(-c4ccccc4)n3n2)cc1 | n | n | n | n | n | n
Cc1noc(/C=C/c2ccco2)c1S(=O)(=O)N1CCC(C(=O)N2CCc3ccccc3C2)CC1 | n | n | n | n | 47 | n
C=CCn1c(SCC(=O)NCC2CCCO2)nc2scc(-c3ccco3)c2c1=O (centres undefined) | n | n | n | n | n | n
O=C(N/N=C/c1cc([N+](=O)[O-])ccc1O)c1cc(-c2ccccc2)nc2ccccc12 | n | n | n | n | 31.1 | n
O=C(CSc1nnc(Nc2ccccc2)s1)NCc1ccco1 | n | n | n | n | n | n
Cc1ccc(Nc2n[nH]c(C)c2[N+](=O)[O-])c(C)c1 | n | n | n | n | n | n
C#CCN1C(=O)S/C(=C\c2ccc(-c3ccc(C(=O)O)cc3C)o2)C1=O | n | 62 | n | n | n | 79
O=C1NC(=O)/C(=C/c2cccc3ccccc23)S1 | n | n | n | n | n | n
COc1ccccc1-c1cnc(C(O)c2ccc(CN3CCCCC3)cc2)[nH]1 (centres undefined) | n | x | n | n | n | n
O=C(NCc1cccnc1)C1C2C=CC(C2)C1C(=O)Nc1cccc(C(F)(F)F)c1 (centres undefined) | n | x | 40 | n | n | n
O=C(O)c1ccc(N2C(=O)c3cccnc3C2=O)cc1 | n | n | n | n | n | n

High-throughput results as filed in PubChem BioAssay.
